Results on 23 molecules are retold here after ChEMBL document CHEMBL1137101, “3-Hydroxy-4-arylsulfonyltetrahydropyranyl-3-hydroxamic acids are novel inhibitors of MMP-13 and aggrecanase” (Bioorg Med Chem Lett, 2004).

The target of data set [1] is T1, A disintegrin and metalloproteinase with thrombospondin motifs 4 (Homo sapiens, UniProt O75173).
T1 sequence (O75173 whole entry): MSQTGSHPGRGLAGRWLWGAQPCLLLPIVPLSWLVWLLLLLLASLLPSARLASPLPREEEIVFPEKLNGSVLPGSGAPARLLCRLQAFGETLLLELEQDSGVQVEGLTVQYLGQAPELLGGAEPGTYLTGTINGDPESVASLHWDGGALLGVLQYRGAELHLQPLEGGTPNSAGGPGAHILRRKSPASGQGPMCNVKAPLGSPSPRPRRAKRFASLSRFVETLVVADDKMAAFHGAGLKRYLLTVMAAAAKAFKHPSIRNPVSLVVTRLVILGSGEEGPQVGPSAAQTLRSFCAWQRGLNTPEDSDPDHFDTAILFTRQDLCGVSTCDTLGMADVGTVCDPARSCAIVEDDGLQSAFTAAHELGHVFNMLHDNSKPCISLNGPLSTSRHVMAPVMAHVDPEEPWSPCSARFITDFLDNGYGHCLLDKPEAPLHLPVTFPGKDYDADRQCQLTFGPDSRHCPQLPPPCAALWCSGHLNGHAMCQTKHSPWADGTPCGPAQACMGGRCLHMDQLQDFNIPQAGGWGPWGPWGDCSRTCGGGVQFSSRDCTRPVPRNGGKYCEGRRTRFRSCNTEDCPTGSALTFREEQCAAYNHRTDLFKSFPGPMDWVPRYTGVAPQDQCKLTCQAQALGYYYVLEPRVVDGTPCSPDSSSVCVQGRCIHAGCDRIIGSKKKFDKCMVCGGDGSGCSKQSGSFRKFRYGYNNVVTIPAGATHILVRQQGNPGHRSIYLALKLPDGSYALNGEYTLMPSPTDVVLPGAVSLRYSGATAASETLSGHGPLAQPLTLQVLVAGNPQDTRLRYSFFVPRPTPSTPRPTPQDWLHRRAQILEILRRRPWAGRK
Briefly: Inhibitory concentration against aggrecanase. The procedure, abridged: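 Cell-based assay in porcine chondrocytes. Aggrecan GAG chains labelled by culture with ³⁵S sulfate, then unincorporated label washed out. Aggrecan degradation stimulated with IL-1a (5ng/mL).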

The target of data set [2] is T2, Interstitial collagenase (Homo sapiens, UniProt P03956).
T2 sequence (P03956 whole entry): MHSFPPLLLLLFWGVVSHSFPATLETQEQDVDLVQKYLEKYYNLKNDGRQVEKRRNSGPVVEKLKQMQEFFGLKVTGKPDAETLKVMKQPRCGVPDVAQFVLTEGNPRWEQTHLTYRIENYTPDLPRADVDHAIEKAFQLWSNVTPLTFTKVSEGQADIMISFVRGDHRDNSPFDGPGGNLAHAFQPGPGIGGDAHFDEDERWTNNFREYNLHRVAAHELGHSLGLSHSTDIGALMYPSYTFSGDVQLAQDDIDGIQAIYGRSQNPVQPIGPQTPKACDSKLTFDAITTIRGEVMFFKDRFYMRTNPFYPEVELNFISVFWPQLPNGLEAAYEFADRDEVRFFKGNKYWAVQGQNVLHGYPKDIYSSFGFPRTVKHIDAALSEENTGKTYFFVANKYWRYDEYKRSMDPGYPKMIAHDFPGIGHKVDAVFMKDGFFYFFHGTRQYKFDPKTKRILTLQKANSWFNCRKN
Briefly: Inhibitory concentration against matrix metalloprotease 1.

The target in data set [3] is Collagenase 3 (Homo sapiens, UniProt P45452). Description: Inhibitory concentration against matrix metalloprotease 13.
Data set [4] can be described thus: Inhibition of TNF alpha converting enzyme (TACE, ADAM17).
Data set [5] is described as follows: Oral bioavailability in rat. The data set is classed as ADME, organism-based. The note with it: in vivo. A digest of the protocol:
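Oral dose given to rat as a suspension in 0.5% aqueous methylcellulose.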

Data set [6] concerns the target Matrix metalloproteinase-14 (Homo sapiens, UniProt P50281). Description: Inhibition of matrix metalloprotease 14.
Data set [7] deals with Stromelysin-1 (Homo sapiens, UniProt P08254). Briefly: Inhibition of matrix metalloprotease 3.
Data set [8] in a line: Half life in rat. The data set is classed as ADME, organism-based. The note with it: in vivo. The procedure, abridged:
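Rat PK after IV bolus of 5mg/kg in glycerol formal. Blood drawn from the jugular vein at 5, 15, 30 min and 1, 2, 4, 6, 8, 24 h. Plasma diluted with an equal volume of water, extracted with MTBE, drug measured by LC–MS/MS. Parameters from noncompartmental analysis.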

The target of data set [9] is Matrix metalloproteinase-9 (Homo sapiens, UniProt P14780). Briefly: Inhibition of matrix metalloprotease 9.
The target of data set [10] is Macrophage metalloelastase (Homo sapiens, UniProt P39900). Description: Inhibition of matrix metalloprotease 12.
Macrophage metalloelastase, sequence (P39900 whole entry): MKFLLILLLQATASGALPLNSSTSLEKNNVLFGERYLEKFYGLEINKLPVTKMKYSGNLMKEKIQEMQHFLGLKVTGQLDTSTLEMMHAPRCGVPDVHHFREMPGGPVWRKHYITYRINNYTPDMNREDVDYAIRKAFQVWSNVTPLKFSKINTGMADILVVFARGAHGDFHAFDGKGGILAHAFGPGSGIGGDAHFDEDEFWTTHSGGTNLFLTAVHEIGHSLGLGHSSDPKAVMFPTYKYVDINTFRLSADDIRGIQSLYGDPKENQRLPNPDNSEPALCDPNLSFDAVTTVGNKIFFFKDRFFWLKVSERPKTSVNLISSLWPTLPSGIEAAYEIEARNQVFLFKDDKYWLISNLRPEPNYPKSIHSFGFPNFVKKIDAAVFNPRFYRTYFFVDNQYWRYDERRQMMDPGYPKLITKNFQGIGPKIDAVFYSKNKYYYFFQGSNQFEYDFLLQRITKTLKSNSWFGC

Stromelysin-1, sequence (P08254 whole entry): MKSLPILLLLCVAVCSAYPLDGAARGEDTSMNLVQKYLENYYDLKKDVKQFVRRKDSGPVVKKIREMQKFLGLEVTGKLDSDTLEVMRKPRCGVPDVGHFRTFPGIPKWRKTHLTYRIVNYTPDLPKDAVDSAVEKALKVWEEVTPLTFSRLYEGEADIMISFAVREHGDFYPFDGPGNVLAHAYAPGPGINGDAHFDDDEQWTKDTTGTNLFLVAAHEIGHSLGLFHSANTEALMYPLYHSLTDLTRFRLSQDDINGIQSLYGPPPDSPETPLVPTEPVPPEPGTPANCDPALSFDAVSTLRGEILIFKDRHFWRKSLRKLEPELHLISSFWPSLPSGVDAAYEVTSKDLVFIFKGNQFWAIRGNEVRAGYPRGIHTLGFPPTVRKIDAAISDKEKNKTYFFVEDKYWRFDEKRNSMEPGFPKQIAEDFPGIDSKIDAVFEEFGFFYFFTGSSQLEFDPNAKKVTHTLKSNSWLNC
Matrix metalloproteinase-9, sequence (P14780 whole entry): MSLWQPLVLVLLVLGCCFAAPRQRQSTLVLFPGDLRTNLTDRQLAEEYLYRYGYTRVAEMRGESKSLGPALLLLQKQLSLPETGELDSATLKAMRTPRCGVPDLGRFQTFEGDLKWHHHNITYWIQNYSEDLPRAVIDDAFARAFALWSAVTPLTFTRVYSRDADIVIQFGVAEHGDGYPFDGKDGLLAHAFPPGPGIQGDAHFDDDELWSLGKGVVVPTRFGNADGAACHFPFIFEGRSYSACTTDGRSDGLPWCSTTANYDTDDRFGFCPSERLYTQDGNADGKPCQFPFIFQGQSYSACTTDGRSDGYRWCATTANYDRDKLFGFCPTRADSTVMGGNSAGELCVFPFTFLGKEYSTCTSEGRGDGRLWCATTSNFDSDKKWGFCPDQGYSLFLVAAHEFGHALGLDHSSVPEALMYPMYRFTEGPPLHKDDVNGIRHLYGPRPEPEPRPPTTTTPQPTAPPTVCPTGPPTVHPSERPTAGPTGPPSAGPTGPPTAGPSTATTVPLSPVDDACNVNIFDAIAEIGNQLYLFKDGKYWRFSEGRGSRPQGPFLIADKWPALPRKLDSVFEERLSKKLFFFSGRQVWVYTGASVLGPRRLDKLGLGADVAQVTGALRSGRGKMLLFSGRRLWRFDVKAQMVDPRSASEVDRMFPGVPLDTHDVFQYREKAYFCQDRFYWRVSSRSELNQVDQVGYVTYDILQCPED

On to `O=C(NO)[C@@]1(O)COCC[C@H]1S(=O)(=O)c1ccc(OCc2ccccc2C(F)(F)F)cc1`, for which the IC50 in data set [1] was 0.22 µM; in data set [2], more than 30 µM; in [3], 0.028 µM.

Turning to `Cc1ccc(C)c(COc2ccc(S(=O)(=O)[C@@H]3CCOC[C@]3(O)C(=O)NO)cc2)c1`, the figures for the IC50 in [1], in data set [2] and in data set [3] were 0.026 µM, more than 30 µM and 0.3 µM, respectively.

As for `CO[C@]1(C(=O)NO)COCC[C@H]1S(=O)(=O)c1ccc(OCc2ccc(Cl)cc2Cl)cc1`, the IC50 in data set [1] turned out to be 0.1 µM; in [3] it was 0.046 µM.

For the molecule `O=C(NO)[C@@]1(O)COCC[C@H]1S(=O)(=O)c1ccc(OCc2ccc(Cl)cc2)cc1`, the IC50 is 0.33 µM in [1], 1.4 µM in data set [2] and 0.00088 µM in data set [3].

Consider `O=C(NO)[C@@]1(O)COCC[C@H]1S(=O)(=O)c1ccc(OCc2cccc(Cl)c2Cl)cc1`, for which the values for the IC50 in data set [1], in [2] and in data set [3] were 0.14 µM, 13 µM and 0.015 µM, respectively.

On to `Cc1ccccc1COc1ccc(S(=O)(=O)[C@@H]2CCOC[C@]2(O)C(=O)NO)cc1`, for which the IC50 in data set [1] is 0.055 µM; in data set [2] it was 12 µM; in data set [3], 0.021 µM.

`CO[C@]1(C(=O)NO)COCC[C@H]1S(=O)(=O)c1ccc(OCc2ccccc2Cl)cc1`: the 50% inhibitory concentration (IC50) in [1] was 0.1 µM; in data set [3], 0.038 µM.

Turning to `O=C(NO)[C@@]1(O)COCC[C@H]1S(=O)(=O)c1ccc(OCc2ccccc2Cl)cc1`, the IC50 amounted to 0.04 µM in [1], 2.8 µM in [2] and 0.0027 µM in data set [3].

`O=C(NO)[C@@]1(O)COCC[C@H]1S(=O)(=O)c1ccc(OCc2cccc(Cl)c2)cc1`: the IC50 in data set [1] is more than 1 µM; in data set [2], 7.9 µM; in data set [3], 0.0024 µM.

Take `O=C(NO)[C@@]1(O)COCC[C@H]1S(=O)(=O)c1ccc(OCc2c(Cl)cccc2Cl)cc1`: the values for the IC50 in data set [1], in [2] and in [3] were more than 1 µM, more than 30 µM and more than 0.3 µM, respectively.

For `Cc1ccc(Oc2ccc(S(=O)(=O)[C@@H]3CCOC[C@]3(O)C(=O)NO)cc2)cc1`, the IC50 in data set [1] is more than 1 µM; in data set [2] it was 0.12 µM; in [3], 0.001 µM.

Regarding `Cc1ccc(COc2ccc(S(=O)(=O)[C@@H]3CCOC[C@]3(O)C(=O)NO)cc2)c(C)c1`, the IC50 was found to be 0.37 µM in [1], 19 µM in data set [2] and 0.017 µM in data set [3].

For the molecule `Cc1cccc(COc2ccc(S(=O)(=O)[C@@H]3CCOC[C@]3(O)C(=O)NO)cc2)c1`, the concentration for half-maximal inhibition (IC50) in data set [1] was more than 1 µM; in [2], 22 µM; in data set [3], 0.005 µM.

For `Cc1cccc(-c2ccc(S(=O)(=O)[C@@H]3CCOC[C@]3(O)C(=O)NO)cc2)c1`, the IC50 in [1] is more than 1 µM; in data set [2] it was less than 0.03 µM; in [3] it was 0.00043 µM.

In the case of `O=C(NO)[C@H]1C[C@@H](O)CCN1S(=O)(=O)c1ccc(OCc2ccccc2Cl)cc1`, the figures for the IC50 in data set [4] and in data set [3] were 0.036 µM and 0.012 µM, respectively.

As for `Cc1cccc(C)c1COc1ccc(S(=O)(=O)[C@@H]2CCOC[C@]2(O)C(=O)NO)cc1`, the IC50 in data set [1] was more than 1 µM; in [2] it was more than 30 µM; in [3], more than 0.3 µM.

Turning to `Cc1ccc(COc2ccc(S(=O)(=O)[C@@H]3CCOC[C@]3(O)C(=O)NO)cc2)cc1`, the IC50 in [1] is more than 1 µM; in [2] it was 5.4 µM; in data set [3], 0.0013 µM.

Take `O=C(NO)[C@@]1(O)COCC[C@H]1S(=O)(=O)c1ccc(OCc2cc(Cl)ccc2Cl)cc1`: the figures for the IC50 in data set [1], in [2] and in data set [3] were 0.087 µM, 27 µM and 0.013 µM, respectively.

Turning to `Cc1cccc(Oc2ccc(S(=O)(=O)[C@@H]3CCOC[C@]3(O)C(=O)NO)cc2)c1`, the values for the IC50 in [1], in data set [2] and in data set [3] were more than 1 µM, 0.27 µM and 0.0011 µM, respectively.

On to `Cc1ccccc1-c1ccc(S(=O)(=O)[C@@H]2CCOC[C@]2(O)C(=O)NO)cc1`, for which the figures for the IC50 in data set [1], in data set [2] and in [3] were more than 1 µM, 10 µM and 0.14 µM, respectively.

As for `O=C(NO)[C@@]1(O)COCC[C@H]1S(=O)(=O)c1ccc(OCc2ccc(Cl)cc2Cl)cc1`, the IC50 in data set [1] was determined as 0.0081 µM; in data set [6], 0.15 µM; in data set [7] it was 0.055 µM; in [9] it was 0.0053 µM; in [2] it was 0.92 µM; in data set [10], 0.00095 µM. In addition, the IC50 in data set [3] came out at 0.00095 µM. Moreover, in data set [5], the bioavailability is 7%. The same molecule gave a half-life in [8] of 5 h.

With `Cc1ccc(-c2ccc(S(=O)(=O)[C@@H]3CCOC[C@]3(O)C(=O)NO)cc2)cc1`, the figures for the IC50 in data set [1], in data set [2] and in data set [3] were more than 1 µM, less than 0.03 µM and 0.00039 µM, respectively.

On to `Cc1ccccc1Oc1ccc(S(=O)(=O)[C@@H]2CCOC[C@]2(O)C(=O)NO)cc1`, for which the IC50 in data set [1] is more than 1 µM; in data set [2], 4.7 µM; in [3] it was 0.0098 µM.
